For assay [1], the target named is T1, RyR1/FKBP12 (Homo sapiens) (UniProt P21817+P62942). Description: Stabilization of FKBP12/RyR1 protein-protein interaction in human 8220 myoblast-derived myotubes assessed as reversal of SIN1-induced intracellular calcium leakage at 150 nM preincubated for 12 hrs followed by SIN1 stimulation and measured after 6 hrs by fura-2 AM dye based fluorescence assay relative to control. Conditions: Myotube, time 18.0 hrs. Put shortly: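 Immortalized human 8220 myoblasts differentiated 9 days into myotubes, pretreated with compounds at 150 nM for 12 h, then stressed with 5 mM SIN1 for 6 h. Loaded with Fura-2AM ([…]) plus 0.02% pluronic acid, 30 min, 37 °C; calcium from 340/380 nm excitation ratio. Six replicates, ≥4 images each; recovery score = (treated − untreated)/(control − untreated) × 100.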
Background: A change in cytosolic calcium serves as a functional read-out for many receptors and channels.

The target in assay [2] is T1, RyR1/FKBP12 (Homo sapiens). Description: Stabilization of FKBP12/RyR1 protein-protein interaction in human myotubes assessed as reversal of SIN1-induced reduction in FKBP12/RyR1 co-localization by measuring increase in FKBP12/RyR1 co-localization at 150 nM by in situ proximity ligation assay relative to control. It counts as tissue-based. More on the design: scale not given: the % may be the effect or the level left. Conditions: Myotube. Put shortly:
(§1)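 Human myotubes 7–9 days into differentiation, treated at 150 nM, then 5 mM SIN1 for 30 min; PFA-fixed, anti-RyR1 mouse mAb overnight, Duolink orange PLA, MyHC-FITC and DAPI counterstain. Co-localization spots quantified as % of untreated control; 11–15 fields from 3–4 cultures, ≥8 myotubes per field; one-way ANOVA with Dunnett's test.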

The target of assay [3] is T1, RyR1/FKBP12 (Homo sapiens). Description: Stabilization of FKBP12/RyR1 protein-protein interaction in human myotubes assessed as reversal of SIN1-induced reduction in FKBP12/RyR1 co-localization at 150 nM by in situ proximity ligation assay relative to control. More on the design: scale not given: the % may be the effect or the level left. The following applies: Myotube. Put shortly: as §1

Assay [4] concerns the target T1, RyR1/FKBP12 (Homo sapiens). Description: Effect on FKBP12/RyR1 protein-protein interaction in human myotubes by in situ proximity ligation assay. The following applies: Myotube. Summed up:
as §1

In assay [5] the target is T2, Peptidyl-prolyl cis-trans isomerase FKBP1A (Homo sapiens, UniProt P62942). Description: Binding affinity to FKBP12 (unknown origin) expressed in HEK293 cells co-expressing FRB assessed as inhibition of rapamycin-induced FKBP12-FRB dimerization measured after 25 mins by nano-glo live cell reagent based luminescence assay.
T2 sequence (P62942 whole entry): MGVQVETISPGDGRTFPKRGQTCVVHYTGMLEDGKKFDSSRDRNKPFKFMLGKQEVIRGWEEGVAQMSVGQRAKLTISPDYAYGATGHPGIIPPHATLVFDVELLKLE
Assay [6] addresses T2, Peptidyl-prolyl cis-trans isomerase FKBP1A. Description: Binding affinity to FKBP12 (unknown origin) expressed in HEK293 cells co-expressing FRB assessed as induction of FKBP12-FRB dimerization at […] measured for 15 mins by nano-glo live cell reagent based luminescence assay. Put shortly:
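HEK293 cells on poly-D-lysine, transfected with FRB-LgBiT and FKBP-SmBiT vectors (12.5 ng/mL each); assayed 20–24 h later in CO2-independent medium with Nano-Glo Live Cell Reagent at 37 °C. Compound added alone at […]; dimerization luminescence (RLU) followed over time, each addition recorded 15 min.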

The source made the active and inactive calls. The calls are words filed in the database; no cut-off is given here.

Regarding `O=C(O)Cn1cc(CSc2ccccc2)nn1`, the Activity in assay [1] is less than 90%.

For the compound `O=C(O)[C@@H](Cc1ccc(O)cc1)n1cc(CSc2cccc(C(F)(F)F)c2)nn1`, the result in assay [1] was Active.

Turning to `O=C(O)[C@@H](Cc1ccccc1)n1cc(CSc2cccc(C(F)(F)F)c2)nn1`, the result in assay [1] was inactive.

Turning to `COc1cccc(SCc2cn(C(C)(C)C(=O)O)nn2)c1`, the Activity in assay [1] is less than 90%.

Take `CCC[C@H](C(=O)O)n1cc(CSc2cccc(OC)c2)nn1`: the result in assay [1] was Active.

Consider `O=C(O)[C@H](Cc1ccc(O)cc1)n1cc(CSc2cccc(C(F)(F)F)c2)nn1`, for which the outcome in assay [1] was inactive.

For the compound `COc1cccc(SCc2cn([C@H](Cc3ccccc3)C(=O)O)nn2)c1`, the outcome in assay [1] was Active.

On to `COc1ccc2c(c1)CN(C)CCS2`, for which the Activity in assay [2] was determined as 84%; in assay [3], 56%. Further, in assay [1], the result was Active. Besides, the outcome in assay [4] was inactive.

For the compound `Cc1ccc(SCCc2cn(CC(=O)O)nn2)cc1`, the Activity in assay [1] is less than 90%.

`CC(C)(C)OC(=O)NCCCC[C@@H](C(=O)O)n1cc(CSc2cccc(Cl)c2)nn1`: the result in assay [1] was inactive.

`COc1cccc(SCc2cn([C@@H](Cc3ccccc3)C(=O)O)nn2)c1`: the outcome in assay [1] was Active.

`O=C(O)Cn1cc(CSc2cccc(Cl)c2)nn1`: the result in assay [1] was inactive.

For the compound `COc1cccc(SCc2cn(CC(=O)O)nn2)c1`, the values for the Activity in assay [1] and in assay [3] were less than 90% and 46%, respectively. Besides, the IC50 (in general, the midpoint of a concentration-inhibition curve) in assay [5] was found to be 3.32 µM. Besides, the outcome in assay [6] and in assay [4] was inactive.

`COc1ccc(SCc2cn(CC(=O)O)nn2)cc1`: the Activity in assay [1] was less than 90%.

Take `COc1cccc(SCc2cn([C@H](CC(C)C)C(=O)O)nn2)c1`: the outcome in assay [1] was Active.

Consider `O=C(O)Cn1cc(CSc2c(F)c(F)cc(F)c2F)nn1`, for which, in assay [1], the Activity is less than 90%.

Values taken from ChEMBL document CHEMBL4732161, “Discovery of a novel family of FKBP12 "reshapers" and their use as calcium modulators in skeletal muscle under nitro-oxidative stress” (Eur J Med Chem, 2021).
